Reference: ChEMBL document CHEMBL1687940, “Quinazoline sulfonamides as dual binders of the proteins B-cell lymphoma 2 and B-cell lymphoma extra long with potent proapoptotic cell-based activity” (J Med Chem, 2011)
The source made the active and inactive calls. No cut-off for these calls is given here.

Experiments:
MEF [1] = test: Cytotoxicity against mouse mcl-1 deficient MEF cells after 24 hrs by Cell titer glo assay in presence of 10% serum; assay type: functional, cell-based
Method in brief: (§1)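 Wild-type (mcl-1 fl/fl) or Mcl-1-deficient mouse embryonic fibroblasts kept in high-glucose DME with asparagine, 2-mercaptoethanol and 10% FCS. Exposed to compound 24 h in medium with 1% or 10% FCS. […] Means ± SEM of three independent experiments.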

[2] = molecular target: Apoptosis regulator Bcl-2 (Homo sapiens, UniProt P10415); test: Displacement of wild type mBimBH3 from human Bcl-2 by solution competition assay
NCI-H1963 = test: Cytotoxicity against human NCI-H1963 after 48 hrs by MTS assay in presence of 10% human serum; assay type: functional, cell-based; settings: NCI-H1963, 48 h
Method in brief: (§2)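 Treated 48 h in medium with 10% human serum. Each concentration run in duplicate, at least three separate times. Viability read by MTS proliferation assay.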

[3] = Cytotoxicity against human NCI-H146 after 48 hrs by MTS assay in presence of 10% human serum; assay type: functional; settings: NCI-H146, 48 h; method in brief: as §2
MEF [4] = test: Cytotoxicity against mouse MEF cells expressing mcl-1 fl/fl after 24 hrs by Cell titer glo assay in presence of 1% serum; assay type: functional, cell-based; method in brief: as §1
MEF [5] = test: Cytotoxicity against mouse MEF cells expressing mcl-1 fl/fl after 24 hrs by Cell titer glo assay in presence of 10% serum; assay type: functional, cell-based; method in brief: as §1
Bcl-2-like protein 2 = molecular target: T1, Bcl-2-like protein 2 (Homo sapiens, UniProt Q92843); test: Displacement of wild type mBimBH3 from human Bcl-w by solution competition assay
T1 sequence (Q92843 whole entry): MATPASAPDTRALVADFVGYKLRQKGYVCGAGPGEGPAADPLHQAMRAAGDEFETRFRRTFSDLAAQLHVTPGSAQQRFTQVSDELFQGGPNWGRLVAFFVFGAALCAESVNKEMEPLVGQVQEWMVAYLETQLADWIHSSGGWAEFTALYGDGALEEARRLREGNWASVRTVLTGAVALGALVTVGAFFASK

NCI-H889 = test: Cytotoxicity against human NCI-H889 after 48 hrs by MTS assay in presence of 10% human serum; assay type: functional, cell-based; settings: NCI-H889, 48 h; method in brief: as §2
[6] = molecular target: Induced myeloid leukemia cell differentiation protein Mcl-1 (Homo sapiens, UniProt Q07820); test: Displacement of wild type mBimBH3 from Mcl-1 by solution competition assay
MEF [7] = test: Cytotoxicity against mouse mcl-1 deficient MEF cells after 24 hrs by Cell titer glo assay in presence of 1% serum; assay type: functional, cell-based; method in brief: as §1
Bcl-2-like protein 1 [8] = molecular target: T2, Bcl-2-like protein 1 (Homo sapiens, UniProt Q07817); test: Binding affinity to Bcl-Xl assessed as association rate constant by surface plasmon resonance assay
Method in brief: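 Biacore SPR direct binding. Anti-GST antibody amine-coupled to CM5 chip (~10000 RU); GST-Bcl-xL captured (~1200 RU), fresh protein each cycle. Compound series injected at 90 μL/min, 25 °C; association 95 s, dissociation 240 s. Phosphate/NaCl/EDTA/Tween buffer with 5% DMSO, pH 7.4. Double referencing and DMSO solvent correction; fit to one-to-one model with mass transport for k_a, k_d.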

MEF [9] = test: Cytotoxicity against mouse MEF cells expressing mcl-1 fl/fl at 10 uM after 24 hrs by Cell titer glo assay in presence of 10% fetal bovine serum; assay type: functional, cell-based
MEF [10] = test: Cytotoxicity against mouse mcl-1 deficient MEF cells after 24 hrs by Cell titer glo assay in presence of 10% fetal bovine serum; assay type: functional, cell-based; method in brief: as §1
Bcl-2-like protein 1 [11] = molecular target: T2, Bcl-2-like protein 1; test: Displacement of biotinylated Bim-BH3 from GST-tagged Bcl-Xl by AlphaScreen competitive assay
Method in brief: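 Titration into a mix of GST-tagged Bcl-xL ΔC25 (0.6 nM final) and biotinylated Bim BH3-26 peptide (5.0 nM final), with anti-GST acceptor and streptavidin donor beads (15 μg/mL each). Protein–acceptor and peptide–donor pairs were preincubated 30 min, then added in turn, 4 h at room temperature. DMSO 1.0% final.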

MEF [12] = test: Cytotoxicity against mouse MEF cells expressing mcl-1 fl/fl after 24 hrs by Cell titer glo assay in presence of 10% fetal bovine serum; assay type: functional, cell-based; method in brief: as §1

T2 sequence (Q07817 whole entry): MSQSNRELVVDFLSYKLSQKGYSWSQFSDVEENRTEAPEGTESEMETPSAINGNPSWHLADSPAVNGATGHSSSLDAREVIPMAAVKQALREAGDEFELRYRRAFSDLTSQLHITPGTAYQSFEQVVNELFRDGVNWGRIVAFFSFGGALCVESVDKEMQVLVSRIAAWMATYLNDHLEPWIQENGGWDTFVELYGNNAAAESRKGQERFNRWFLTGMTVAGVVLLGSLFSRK
Apoptosis regulator Bcl-2, sequence (P10415 whole entry): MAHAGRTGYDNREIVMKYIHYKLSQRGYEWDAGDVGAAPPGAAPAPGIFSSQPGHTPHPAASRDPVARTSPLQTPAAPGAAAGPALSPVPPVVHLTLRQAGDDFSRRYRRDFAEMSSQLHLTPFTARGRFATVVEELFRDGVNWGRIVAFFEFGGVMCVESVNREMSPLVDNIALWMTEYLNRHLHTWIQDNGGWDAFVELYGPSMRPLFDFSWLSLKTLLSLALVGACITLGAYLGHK
Induced myeloid leukemia cell differentiation protein Mcl-1, sequence (Q07820 whole entry): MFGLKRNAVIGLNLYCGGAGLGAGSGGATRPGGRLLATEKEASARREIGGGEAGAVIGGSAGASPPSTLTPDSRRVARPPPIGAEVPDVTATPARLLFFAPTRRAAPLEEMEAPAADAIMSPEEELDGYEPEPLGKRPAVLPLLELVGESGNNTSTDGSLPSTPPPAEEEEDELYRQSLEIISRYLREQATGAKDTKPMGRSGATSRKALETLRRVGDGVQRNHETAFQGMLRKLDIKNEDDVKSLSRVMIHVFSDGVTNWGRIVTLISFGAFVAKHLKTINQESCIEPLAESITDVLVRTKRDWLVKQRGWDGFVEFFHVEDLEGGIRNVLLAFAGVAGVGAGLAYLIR

| SMILES | IC50 [2] | IC50 (Bcl-2-like protein 2) | IC50 [6] | Ka (Bcl-2-like protein 1 [8]) | IC50 (Bcl-2-like protein 1 [11]) | EC50 (MEF [1]) | EC50 (NCI-H1963) | EC50 [3] | EC50 (MEF [4]) | EC50 (MEF [5]) | EC50 (NCI-H889) | EC50 (MEF [7]) | Activity (MEF [9]) | EC50 (MEF [10]) | EC50 (MEF [12]) |
| --- | --- | --- | --- | --- | --- | --- | --- | --- | --- | --- | --- | --- | --- | --- | --- |
| O=S(=O)(Nc1ncnc2cc(N3CCN(Cc4ccccc4-c4ccc(Cl)cc4)CC3)ccc12)c1ccc(N[C@H](CCN2CCOCC2)CSc2ccccc2)c(S(=O)(=O)C(F)(F)F)c1 | 81 nM | > 1000 nM | > 1000 nM |  |  | 149 nM | 400 nM | 630 nM | > 10000 nM | > 10000 nM | 820 nM | 22.4 nM |  |  |  |
| CC1(C)CCC(c2ccc(Cl)cc2)=C(CN2CCN(c3ccc4c(NS(=O)(=O)c5ccc(N[C@H](CCN6CCOCC6)CSc6ccccc6)c([N+](=O)[O-])c5)ncnc4c3)CC2)C1 | 21 nM | > 1000 nM | > 1000 nM |  |  | 222 nM |  |  | > 10000 nM | > 10000 nM |  | 38 nM |  |  |  |
| CN(C)CC[C@H](CSc1ccccc1)Nc1ccc(S(=O)(=O)Nc2ncnc3cc(N4CCN(CC5=C(c6ccc(Cl)cc6)CCC(C)(C)C5)CC4)ccc23)cc1[N+](=O)[O-] | 12 nM | 540 nM | > 1000 nM |  |  | 61 nM |  |  | 1610 nM | 4300 nM |  | 16 nM |  |  |  |
| CC1(C)CCC(c2ccc(Cl)cc2)=C(CN2CCN(c3ccc(C(=O)NS(=O)(=O)c4ccc(N[C@H](CCN5CCOCC5)CSc5ccccc5)c(S(=O)(=O)C(F)(F)F)c4)cc3)CC2)C1 [NAVITOCLAX] |  |  |  |  |  |  | 51 nM | 80 nM |  |  | 120 nM |  |  |  |  |
| O=C(NS(=O)(=O)c1ccc(NCCSc2ccccc2)c([N+](=O)[O-])c1)c1ccc(-c2ccc(F)cc2)cc1 |  |  |  |  | 1500 nM |  |  |  |  |  |  |  |  |  |  |
| CC1(C)CCC(c2ccc(Cl)cc2)=C(CN2CCN(c3ccc4c(NS(=O)(=O)c5ccc(N[C@H](CCN6CCOCC6)CSc6ccccc6)c(S(=O)(=O)C(F)(F)F)c5)ncnc4c3)CC2)C1 | 84 nM | > 1000 nM | > 1000 nM |  |  | 328 nM |  |  | > 10000 nM | > 10000 nM |  | 37.2 nM |  |  |  |
| CN(C)CC[C@H](CSc1ccccc1)Nc1ccc(S(=O)(=O)Nc2ncnc3cc(N4CCN(Cc5ccccc5-c5ccc(Cl)cc5)CC4)ccc23)cc1[N+](=O)[O-] | 8.7 nM | 440 nM | > 1000 nM | 1.9 ×10⁵ /M/s |  | 110 nM | 170 nM | 610 nM | 1680 nM | 5820 nM | 210 nM | 40 nM |  | 110 nM | 5800 nM |

More lines, main results first:

| IC50 [2] | IC50 (Bcl-2-like protein 2) | IC50 [6] | Ka (Bcl-2-like protein 1 [8]) | IC50 (Bcl-2-like protein 1 [11]) | SMILES | EC50 (MEF [1]) | EC50 (NCI-H1963) | EC50 [3] | EC50 (MEF [4]) | EC50 (MEF [5]) | EC50 (NCI-H889) | EC50 (MEF [7]) | Activity (MEF [9]) | EC50 (MEF [10]) | EC50 (MEF [12]) |
| --- | --- | --- | --- | --- | --- | --- | --- | --- | --- | --- | --- | --- | --- | --- | --- |
| 5 nM | 275 nM | > 1000 nM |  |  | CN(C)CC[C@H](CSc1ccccc1)Nc1ccc(S(=O)(=O)Nc2ncnc3cc(N4CCN(CC5=C(c6ccc(Cl)cc6)CCC(C)(C)C5)CC4)ccc23)cc1S(=O)(=O)C(F)(F)F | 37.2 nM |  |  | 2650 nM | 5460 nM |  | 11.6 nM |  |  |  |
|  |  |  | 7.9 ×10⁵ /M/s |  | CN(C)CC[C@H](CSc1ccccc1)Nc1ccc(S(=O)(=O)NC(=O)c2ccc(N3CCN(Cc4ccccc4-c4ccc(Cl)cc4)CC3)cc2)cc1[N+](=O)[O-] [ABT 737] | 51 nM |  |  | > 10000 nM | > 10000 nM |  | 2.03 nM | inactive | 51 nM |  |
| 21 nM | > 1000 nM | > 1000 nM |  |  | O=[N+]([O-])c1cc(S(=O)(=O)Nc2ncnc3cc(N4CCN(Cc5ccccc5-c5ccc(Cl)cc5)CC4)ccc23)ccc1N[C@H](CCN1CCOCC1)CSc1ccccc1 | 190 nM | 1400 nM | 3700 nM | > 10000 nM | > 10000 nM | 1300 nM | 24.8 nM |  |  |  |
| 13 nM | 245 nM | > 1000 nM |  |  | CN(C)CC[C@H](CSc1ccccc1)Nc1ccc(S(=O)(=O)Nc2ncnc3cc(N4CCN(Cc5ccccc5-c5ccc(Cl)cc5)CC4)ccc23)cc1S(=O)(=O)C(F)(F)F |  |  |  |  |  |  |  |  |  |  |
